# Bioassay records: PubChem BioAssay, several laboratories
# Hits are enriched below; roughly 2.7% of the tested compounds scored in any of these assays.
# PP1 inh: PP1-alpha (human) inhibition in PP5 counter-screen | P62136 | inhibition, % at 6.7 µM | 0.9% of 320,000 active | purified PP1alpha, OMFP fluorescence | AID 2235;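 active means inhibition above the mean inhibition of all tested compounds plus 3 SD, computed separately for each screening campaign, cut at about 15% in these data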
# NadD block: blocks S. aureus nicotinate mononucleotide adenylyltransferase. 0.78% of 360,000 active. purified NadD enzyme, colorimetric absorbance read-out. AID 602399. inhibition, % at 20 µM; in the data active means inhibition above about 26%
# HNF4A DNA FP: change in binding of human HNF4 alpha to DNA; P41235; HNF4a-FITC DNA binding, fluorescence polarization, 1 h; AID 1224865; activity change, % at 10 µM; 0.3% of 360,000 active; in the data active means activity change above about 30%, passing the limit was not always enough
# CSN deneddyl inh: CSN deneddylation inhibition | 0.38% of 360,000 active | Q92905 | inhibition, % at 12.5 µM | Purified CSN, SCF-Nedd8-OG deneddylation, fluorescence polarization | AID 651999;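 active means pattern-corrected inhibition above about 35%, with an unprinted fluorescence ratio check between 0.5 and 1.5, limit read from the data, passing the limit was not always enough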;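 further: 0% = enzyme with substrate and 100% = substrate without enzyme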
# Target sequence (Q92905 whole entry, looked up, one chain of several): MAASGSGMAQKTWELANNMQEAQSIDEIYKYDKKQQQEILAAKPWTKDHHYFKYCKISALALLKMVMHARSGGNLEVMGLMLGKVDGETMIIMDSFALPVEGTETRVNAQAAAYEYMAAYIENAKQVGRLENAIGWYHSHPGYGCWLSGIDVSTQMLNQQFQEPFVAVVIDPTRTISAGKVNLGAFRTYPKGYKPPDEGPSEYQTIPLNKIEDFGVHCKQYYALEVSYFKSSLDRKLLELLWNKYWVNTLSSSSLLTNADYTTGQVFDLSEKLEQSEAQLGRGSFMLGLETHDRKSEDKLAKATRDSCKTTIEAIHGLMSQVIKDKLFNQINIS
#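 Assay system: HEK293T-derived human Csn5 enzyme; quantity: 0.24 nM enzyme; medium: Tris/NaCl/DTT buffer, pH 7.5; also added: substrate SCFSkp2-Nedd8OG, 10 nM; doses: 12.5 µM compound; schedule: 90 min reaction at room temperature; signal: FP; read-out: % inhibition of substrate cleavage by Csn5; benchmarks: substrate-only high control, full reaction low control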
# TPT1 inhibitor: blocks Candida albicans tRNA 2'-phosphotransferase. recombinant caTPT1, FP RNA substrate dephosphorylation. inhibition, % at 5 µM. 0.81% of 300,000 active;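 active means inhibition above the mean of all tested compounds plus 3 SD, set per screening campaign, cut at about 24% in these data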;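 further: plate controls were DMSO alone for no effect and ferristatin control at 100 nM for full effect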
# Rpn11 inh: blocks the human proteasome subunit Rpn11 | inhibition, % at 20 µM | 0.59% of 360,000 active | O00487 | human 26S proteasome, Ub4-pepOG fluorescence polarization; 20S core pre-blocked with epoxomicin;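 active means inhibition at 20 µM, scaled to each plate's controls, above about 33%, limit read from the data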
# Target sequence (O00487 whole entry, looked up): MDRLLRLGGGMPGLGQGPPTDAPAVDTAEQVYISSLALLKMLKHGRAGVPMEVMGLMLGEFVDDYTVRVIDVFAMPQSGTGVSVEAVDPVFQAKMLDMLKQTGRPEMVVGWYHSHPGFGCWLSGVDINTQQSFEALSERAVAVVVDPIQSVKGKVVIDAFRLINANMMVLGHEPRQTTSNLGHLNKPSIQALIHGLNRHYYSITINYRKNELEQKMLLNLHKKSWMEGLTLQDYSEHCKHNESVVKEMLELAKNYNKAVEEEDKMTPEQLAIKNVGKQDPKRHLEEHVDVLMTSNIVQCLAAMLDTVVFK
# TPT1 inh confirm: confirmation of Candida albicans TPT1 inhibitors; recombinant caTPT1, fluorescence polarization, RNase T1 coupled; 74% of 2,400 active; AID 2149; shares compounds with TPT1 inhibitor; inhibition, % at 5 µM;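 active means inhibition above the primary screen limit, the mean inhibition of all tested compounds plus 3 SD, cut at about 25% in these data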
# RNase T1 counter: counter-screen for TPT1 inhibitors: inhibitors of Aspergillus oryzae RNase T1; shares compounds with TPT1 inhibitor; RNase T1 cleavage, fluorescence polarization, 1536-well; 83% of 2,400 active; inhibition, % at 5 µM;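 active means inhibition above the solvent-only control well mean plus 3 SD, limit set per screening run, cut at about 23% in these data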;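 further: plate controls were DMSO wells with enzyme for no effect and wells without RNase T1 for full effect; inhibitors block cleavage so intact labeled substrate keeps polarization high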
# The depositor's hits bear a star; · = no result given; + = active, no number.
SMILES,PP1 inh,NadD block,HNF4A DNA FP,CSN deneddyl inh,TPT1 inhibitor,Rpn11 inh,TPT1 inh confirm,RNase T1 counter
CCN(CC)c1ccc(/C=c2\sc3nnc(-c4ccccc4Cl)n3c2=O)cc1,-3.6,21.9,87.0,-1.9,+,·,175.6*,162.8*
CN1CCN(C2Cc3ccc(F)cc3Sc3cc(F)c(Cl)cc32)CC1 (centres undefined),9.0,-3.2,1.5,-1.6,-2.1,-8.8,·,·
CN1/C(=C\C=C(/C#N)C(=O)Nc2ccccc2F)C(C)(C)c2ccccc21,-7.2,5.8,101.6,123.2,123.1*,·,94.6*,92.9*
Cc1c(NC(=O)/C(C#N)=C/c2ccc(-c3cccc(Cl)c3)o2)c(=O)n(-c2ccccc2)n1C,1.5,11.4,2.3,6.0,-2.3,5.4,·,·
CCOC(=O)/C=c1/s/c(=C\c2c(OC)ccc3ccccc23)c(=O)n1CC(=O)NCC1CCCO1 (centres undefined),·,-4.5,14.8,9.9,·,·,·,·
O=C(COC(=O)C1CC1)Nc1ccc(Cl)cc1Cl,-2.8,-2.5,1.0,-5.2,·,1.7,·,·
N#C/C(=C\c1ccc(N2CCOCC2)o1)C(=O)NCC1CCCO1 (centres undefined),1.3,2.7,163.6,93.6,161.2*,·,168.4*,163.8*
COc1ccc(S(=O)(=O)NCCOc2ccc(Cl)cc2)cc1,5.5,-5.6,-3.2,5.8,·,7.6,·,·
O=C(O)Cc1sc(Nc2ccccc2)nc1-c1cccs1,-1.5,12.3,45.2*,50.9*,42.4*,·,36.3*,46.3*
CCCCSCCCNC(=O)c1ccc(CS(=O)(=O)c2ccccc2OC)o1,-0.3,-9.6,-3.9,-1.6,-5.5,-13.3,·,·
Cc1ccc(C2NC(=O)c3c(sc4c3CCN(C)C4)N2)s1 (centres undefined),5.4,15.8,9.6,29.1,64.4*,·,38.5*,47.4*
CCOC(=O)C1(Cc2cccc(F)c2)CCN(Cc2nc(CC)[nH]c2C)CC1,2.2,11.8,75.4*,30.1,87.2*,·,102.1*,107.2*
CCC(C)NC(=O)c1ccc(C)c(NC(=O)C2=C(C)OCCS2)c1 (centres undefined),1.2,-4.1,-0.9,-2.6,5.3,-3.6,·,·
CCN(CC)CCNc1nc(-c2cccs2)c(CC(=O)O)s1,1.8,-10.9,2.5,-0.1,28.6*,15.9,5.5,7.3
CC(=O)Nc1ccc(S(=O)(=O)Nc2nc3ccccc3nc2Nc2ccc3ccccc3c2)cc1,1.2,-5.3,27.5,44.9*,29.2*,·,13.1,23.7*
Cc1c(-c2ccc(O)cc2)nc2nc(-c3ccccc3)c(-c3ccccc3)nn12,-3.3,·,·,·,27.4*,·,49.0*,66.6*
C[C@@H]1OC(C2CCCCC2)N(C)[C@H]2C[C@H]3c4[nH]c5ccccc5c4CCN3C[C@@H]12 (some centres undefined),·,-6.8,3.9,-2.5,·,8.1,·,·
O=C(C[n+]1cccc2ccccc21)c1ccc([N+](=O)[O-])cc1,0.5,2.6,2.9,-1.4,31.7*,3.5,8.5,10.3
CSc1nc(-c2ccc(N(C)C)cc2)c(C#N)c(=O)n1C,-0.3,2.0,4.7,4.2,31.3*,3.2,41.0*,51.9*
O=C(Cc1c[nH]c2ccccc12)NCC(=O)Nc1ccc(F)c(F)c1F,-1.6,0.7,3.3,-4.2,·,-4.6,·,·
COc1ccc(N2CCN(C(=O)COC(=O)CCOc3ccccc3C)CC2)cc1,1.9,1.7,1.7,0.2,0.8,-6.9,·,·
Cc1csc(=O)n1CC(=O)Nc1ccc(C(C)C)cc1,·,4.3,1.3,-8.3,·,-1.4,·,·
CC(Oc1coc(CN2CCN(C(=O)c3ccco3)CC2)cc1=O)c1ccccc1 (centres undefined),-4.1,2.0,3.6,3.3,-5.5,-10.6,·,·
N#Cc1ccc(CN2CCN(C(=O)CCNS(=O)(=O)c3ccc(F)c(Cl)c3)CC2)cc1,-2.8,-3.9,0.5,-1.6,·,-1.2,·,·
CCCn1nc(C(=O)Nc2ccc3c(c2)OCCO3)c2ccccc2c1=O,-1.5,-4.4,-1.4,-2.2,·,-10.1,·,·
SMILES,PP1 inh,NadD block,HNF4A DNA FP,CSN deneddyl inh,TPT1 inhibitor,Rpn11 inh,TPT1 inh confirm,RNase T1 counter
CC(=O)c1sc(N/N=C\c2ccccc2O)nc1C,0.8,0.5,34.7*,12.9,135.8*,·,118.0*,114.8*
CN(CCOc1ccccc1)CCOc1ccccc1,-4.5,-10.6,-2.1,1.7,1.0,3.9,·,·
O=S(=O)(Nc1ccc2c(c1)nc1n2CCN(Cc2ccccc2)C1)c1ccccc1,6.4,15.1,3.4,4.1,5.8,13.7,·,·
CCC(C)c1ccccc1NC(=O)COC(=O)C1=NN(c2ccccc2)C(=O)CC1 (centres undefined),·,-5.6,2.3,2.6,·,-5.2,·,·
O=C(C=Cc1ccc2c(c1)OCO2)c1ccccc1,·,-4.2,1.9,14.0,·,1.0,·,·
CCCCNc1c(-c2ccc(-c3ccc(C(C)=O)cc3)c(OC)c2)nc2cnccn12,16.8*,0.6,12.1,1.4,26.4*,6.7,51.8*,62.5*
C=CCN1/C(=C2/SC(=S)N(C)C2=O)Sc2ccccc21,0.5,·,·,·,34.8*,·,59.2*,73.0*
COc1cc(C(=O)NCC(c2ccccc2)N(C)C)ccc1OCc1c(C)noc1C (centres undefined),-5.2,0.0,-2.0,1.8,·,-0.9,·,·
Cc1c2ccncc2cc2c1[nH]c1ccccc12,·,0.3,8.7,11.3,·,27.3,·,·
O=C(c1ccc2snnc2c1)N1CCSCC1,-2.2,-3.5,-4.3,-1.4,4.0,-0.6,·,·
C=CCSC1=N/C(=C\c2sccc2C)C(=O)S1,-0.5,13.8,-1.5,-0.9,0.6,2.1,·,·
COCCNC(=O)/C(C#N)=C/c1ccc(N2CCOCC2)o1,13.0,-2.8,155.4,109.2,156.9*,·,169.2*,164.4*
CCN1C(=O)c2ccc(C(=O)O)cc2C1=O,0.9,2.9,-0.1,4.7,-7.9,-4.4,·,·
COc1cc(/C=C2/C(=O)NN(c3ccc(F)cc3)C2=O)cc(Cl)c1O,1.3,-1.0,6.4,14.0,39.8*,32.3,79.9*,99.1*
CCC(C)[C@H](NS(=O)(=O)c1ccc(C)cc1)C(=O)N1CCC(C(=O)N2CCC(C(N)=O)CC2)CC1 (some centres undefined),-3.0,-4.3,-2.4,-0.9,-2.0,9.6,·,·
CC1=NOC(=O)/C1=C/c1ccc(N(C)C)cc1,1.0,·,·,·,78.3*,·,96.7*,113.8*
O=C1CCCCC1C(O)c1ccc(Cl)cc1 (centres undefined),-6.1,·,·,·,81.6*,·,1.2,3.2
